In ChEMBL document CHEMBL1139351, “Synthesis and biological evaluation of vinca alkaloids and phomopsin hybrids” (J Med Chem, 2009):
Calls of active or inactive are those of the source. The rule behind the calls is not given here.

Experiments:
KB = experiment: Cytotoxicity against human KB cells after 72 hrs; type: functional, cell-based
Summary of the method: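 KB human cells; growth followed for 72 h of drug exposure; IC50 taken as the concentration giving 50% growth inhibition.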

[1] = Inhibition of tubulin polymerisation by UV spectrophotometry
Summary of the method: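 Microtubular protein purified from mammalian brain. Drug in ethanol at several concentrations added to free tubulin at 0 °C, then shifted to 37 °C. Assembly followed as optical density at 350 nm for 1 min. Maximum assembly rate compared with a no-drug sample. IC50 derived from several concentrations and compared with vinblastine run the same day on the same tubulin preparation.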

[2] = target: Tubulin beta-5 chain (Homo sapiens) (UniProt P07437); experiment: Inhibition of beta tubulin nucleotide site assessed as inhibition of displacement of cold GDP by [alpha32P]GTP at 20 uM by rapid filtration technique; set-up: scale not given: the % may be the effect or the level left
Sequence of Tubulin beta-5 chain (Homo sapiens) (P07437 whole entry): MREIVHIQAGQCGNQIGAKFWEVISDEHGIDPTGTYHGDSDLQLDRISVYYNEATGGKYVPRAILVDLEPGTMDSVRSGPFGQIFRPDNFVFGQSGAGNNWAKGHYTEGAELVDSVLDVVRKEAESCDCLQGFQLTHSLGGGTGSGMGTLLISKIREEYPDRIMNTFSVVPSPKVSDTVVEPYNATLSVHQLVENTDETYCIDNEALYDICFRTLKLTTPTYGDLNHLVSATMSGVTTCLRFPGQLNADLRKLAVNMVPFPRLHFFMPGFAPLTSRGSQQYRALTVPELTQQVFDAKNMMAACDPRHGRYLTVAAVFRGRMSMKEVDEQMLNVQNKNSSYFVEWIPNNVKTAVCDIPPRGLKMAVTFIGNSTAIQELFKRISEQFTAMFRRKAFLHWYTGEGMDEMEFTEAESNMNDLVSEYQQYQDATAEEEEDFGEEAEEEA

[3] = Inhibition of tubulin polymerization assessed as ratio of IC50 for compound to IC50 for vinblastin by UV spectrophotometry
Summary of the method: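 Microtubular protein purified from mammalian brain. Drug added from ethanol at several concentrations to free tubulin at 0 °C, then shifted to 37 °C. Assembly followed as OD at 350 nm for 1 min. Maximum assembly rate compared with a drug-free sample, giving IC50. Ratio taken against a vinblastine IC50 measured the same day on the same tubulin preparation.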

[4] = target: Tubulin beta-5 chain (Homo sapiens) (UniProt P07437); experiment: Inhibition of beta tubulin nucleotide site assessed as inhibition of displacement of cold GDP by [alpha32P]GTP at 40 uM by rapid filtration technique
[5] = target: Tubulin beta-5 chain (Homo sapiens) (UniProt P07437); experiment: Inhibition of beta tubulin nucleotide site assessed as displacement of cold GDP by [alpha32P]GTP at 100 uM by rapid filtration technique; set-up: scale not given: the % may be the effect or the level left
[6] = target: Tubulin beta-5 chain (Homo sapiens) (UniProt P07437); experiment: Inhibition of beta tubulin nucleotide site assessed as inhibition of displacement of cold GDP by [alpha32P]GTP by rapid filtration technique relative to phomopsin A

Compound	IC50 (KB; Homo sapiens, KB, 72 h) [µM]	Ratio IC50 [3]	other results
CCC1=C[C@@H]2CN(C1)Cc1c([nH]c3ccccc13)[C@@](C(=O)OC)(c1cc3c(cc1OC)N(C)[C@H]1[C@@](O)(C(=O)OC)[C@H](OC(C)=O)[C@]4(CC)C=CCN5CC[C@]31[C@@H]54)C2 (stereo in doubt; 3) [VINORELBINE]	–	–	IC50 (KB; kb): 0.04 µM
CC[C@]1(O)C[C@@H]2CN(CCc3c([nH]c4ccccc34)[C@@](C(=O)OC)(c3cc4c(cc3OC)N(C)[C@H]3[C@@](O)(C(=O)OC)[C@H](OC(C)=O)[C@]5(CC)C=CCN6CC[C@]43[C@@H]65)C2)C1 [VINBLASTINE]	0.001	1	IC50 [1]: 2.1 µM; Activity [2]: 25%
CCC1=C[C@@H]2C[C@](C(=O)OC)(c3cc4c(cc3OC)N(C)[C@H]3[C@@](O)(C(=O)OC)[C@H](OC(C)=O)[C@]5(CC)C=CCN6CC[C@]43[C@@H]65)c3[nH]c4ccccc4c3C[N+](CC(=O)N3CCC[C@H]3C(=O)N[C@H](C(=O)OCc3ccccc3)[C@@H](C)CC)(C1)C2	0.05	9.4	–
CCC1=C[C@@H]2C[C@](C(=O)OC)(c3cc4c(cc3OC)N(C)[C@H]3[C@@](O)(C(=O)OC)[C@H](OC(C)=O)[C@]5(CC)C=CCN6CC[C@]43[C@@H]65)c3[nH]c4ccccc4c3CC[N+](CC(=O)N3CCC[C@H]3C(=O)N[C@H](C(=O)N[C@@H](CC(=O)OCc3ccccc3)C(=O)OCc3ccccc3)[C@@H](C)CC)(C1)C2	0.7	1.3	Activity [4]: inactive; Activity [5]: 55%; Activity [2]: inactive; Activity [6]: inactive
CCC1=C[C@@H]2C[C@](C(=O)OC)(c3cc4c(cc3OC)N(C)[C@H]3[C@@](O)(C(=O)OC)[C@H](OC(C)=O)[C@]5(CC)C=CCN6CC[C@]43[C@@H]65)c3[nH]c4ccccc4c3CC[N+](CC(=O)N3CCC[C@H]3C(=O)N[C@H](C(=O)N[C@@H](CC(=O)O)C(=O)O)[C@@H](C)CC)(C1)C2	0.1	2	–
CCC1=C[C@@H]2C[C@](C(=O)OC)(c3cc4c(cc3OC)N(C)[C@H]3[C@@](O)(C(=O)OC)[C@H](OC(C)=O)[C@]5(CC)C=CCN6CC[C@]43[C@@H]65)c3[nH]c4ccccc4c3CC[N+](CC(=O)N3CCC[C@H]3C(=O)N[C@H](C(=O)OCc3ccccc3)[C@@H](C)CC)(C1)C2	0.3	1.4	–
CCC1=C[C@@H]2C[C@](C(=O)OC)(c3cc4c(cc3OC)N(C)[C@H]3[C@@](O)(C(=O)OC)[C@H](OC(C)=O)[C@]5(CC)C=CCN6CC[C@]43[C@@H]65)c3[nH]c4ccccc4c3C[N+](CC(=O)N3CCC[C@H]3C(=O)N[C@H](C(=O)N[C@@H](CC(=O)O)C(=O)O)[C@@H](C)CC)(C1)C2	0.4	19.4	–
CCC1=C[C@@H]2C[C@](C(=O)OC)(c3cc4c(cc3OC)N(C)[C@H]3[C@@](O)(C(=O)OC)[C@H](OC(C)=O)[C@]5(CC)C=CCN6CC[C@]43[C@@H]65)c3[nH]c4ccccc4c3CC[N+](CC(=O)N3CCC[C@H]3C(=O)OC)(C1)C2	0.08	0.9	–
CCC1=C[C@@H]2C[C@](C(=O)OC)(c3cc4c(cc3OC)N(C)[C@H]3[C@@](O)(C(=O)OC)[C@H](OC(C)=O)[C@]5(CC)C=CCN6CC[C@]43[C@@H]65)c3[nH]c4ccccc4c3C[N+](CC(=O)N3CCC[C@H]3C(=O)OC)(C1)C2	0.1	2	–
CC[C@H](C)[C@H](NC(=O)[C@@H]1CCCN1C(=O)[C@H]1NC(=O)[C@H](C(C)C)NC(=O)[C@@H](NC)[C@@H](O)c2cc(Cl)c(O)c(c2)O[C@]1(C)CC)C(=O)NC(CC(=O)O)C(=O)O (mixture of isomers)	–	–	IC50 [1]: 0.4 µM
CCC1=C[C@@H]2C[C@](C(=O)OC)(c3cc4c(cc3OC)N(C)[C@H]3[C@@](O)(C(=O)OC)[C@H](OC(C)=O)[C@]5(CC)C=CCN6CC[C@]43[C@@H]65)c3[nH]c4ccccc4c3C[N+](CC(=O)N3CCC[C@H]3C(=O)N[C@H](C(=O)N[C@@H](CC(=O)OCc3ccccc3)C(=O)OCc3ccccc3)[C@@H](C)CC)(C1)C2	1.3	1.8	–
CCC1=C[C@@H]2CN(C1)Cc1c([nH]c3ccccc13)[C@@](C(=O)OC)(c1cc3c(cc1OC)N(C)[C@H]1[C@@](O)(C(=O)OC)[C@H](OC(C)=O)[C@]4(CC)C=CCN5CC[C@]31[C@@H]54)C2 (stereo in doubt; 4) [VINORELBINE]	–	–	IC50 (KB; kb): 0.001 µM
CCC1=C[C@@H]2C[C@](C(=O)OC)(c3cc4c(cc3OC)N(C)[C@H]3[C@@](O)(C(=O)OC)[C@H](OC(C)=O)[C@]5(CC)C=CCN6CC[C@]43[C@@H]65)c3[nH]c4ccccc4c3C[N+](CC(=O)N3CCC[C@H]3C(=O)N[C@H](C(=O)O)[C@@H](C)CC)(C1)C2	0.09	9.4	–
C=C(C)[C@@H]1NC(=O)[C@@H](NC)[C@@H](O)c2cc(Cl)c(O)c(c2)O[C@](C)(CC)[C@@H](C(=O)N2CC=C[C@H]2C(=O)N/C(C(=O)N/C(=C/C(=O)O)C(=O)O)=C(\C)CC)NC1=O [PHOMOPSIN A]	–	–	IC50 [1]: 0.56 µM; Activity [2]: Active
CCC1=C[C@@H]2C[C@](C(=O)OC)(c3cc4c(cc3OC)N(C)[C@H]3[C@@](O)(C(=O)OC)[C@H](OC(C)=O)[C@]5(CC)C=CCN6CC[C@]43[C@@H]65)c3[nH]c4ccccc4c3CC[N+](CC(=O)N3CCC[C@H]3C(=O)N[C@H](C(=O)O)[C@@H](C)CC)(C1)C2	0.7	1.7	–
